In publication PMC11439047 (Nature Communications, 2024):
Changes are numbered by the printed parent chain.

Tests used:
P2X1 receptor E122A = molecular target: T1, P2X1 receptor E122A (Homo sapiens, UniProt P51575, E122A); experiment: Calcium ion influx assay; assay type: cell-based
T1 sequence (P51575 1-399 E122A): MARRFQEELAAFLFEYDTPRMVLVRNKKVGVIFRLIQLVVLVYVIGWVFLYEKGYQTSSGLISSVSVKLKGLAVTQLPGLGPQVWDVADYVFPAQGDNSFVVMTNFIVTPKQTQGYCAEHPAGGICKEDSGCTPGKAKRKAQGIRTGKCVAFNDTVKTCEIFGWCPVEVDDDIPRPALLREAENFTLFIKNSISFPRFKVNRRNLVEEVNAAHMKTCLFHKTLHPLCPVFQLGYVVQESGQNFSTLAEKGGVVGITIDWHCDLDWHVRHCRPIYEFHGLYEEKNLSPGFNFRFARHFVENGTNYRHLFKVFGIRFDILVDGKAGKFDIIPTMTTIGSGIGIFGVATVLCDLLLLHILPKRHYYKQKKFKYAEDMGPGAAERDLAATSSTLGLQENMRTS
Summary of the method: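 Tetracycline-induced (150 ng/mL, 2 days) stable HEK293 Flp-In T-REx cells at 15,000 cells/well, loaded with Fluo-8 for 1 h at 37 °C in probenecid-containing HEPES buffer, pH 7.4. Then 30 min buffer incubation, 20 s baseline, agonist addition and 2 min reading (ex 485/em 525 nm). Max-minus-min fluorescence normalised to 10 µM ionomycin, rescaled 0–100. Constrained four-parameter fit; EC50 per experiment; four independent experiments, triplicate.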

WT-P2X1 receptor = molecular target: T2, WT-P2X1 receptor (Homo sapiens, UniProt P51575); experiment: Calcium ion influx assay; assay type: cell-based; conditions: read-out: potency; WT-P2X1, Fig. 4B
T2 sequence (P51575 1-399): T1 sequence (P51575 1-399 E122A) with A122E

P2X1 receptor R139P = molecular target: T3, P2X1 receptor R139P (Homo sapiens, UniProt P51575, R139P); experiment: Saturation radioligand binding with [3H]-α,β-methylene ATP
T3 sequence (P51575 1-399 R139P): T1 sequence (P51575 1-399 E122A) with A122E, R139P
Summary of the method: (§1)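 Whole HEK293 Flp-In T-REx cells stably expressing receptor, tetracycline-induced (150 ng/ml, 2 days), 15,000 cells/well, washed in HEPES binding buffer pH 7.4 with Ca2+/Mg2+. Increasing [3H]-α,β-methylene ATP added, 3 h room temperature with gentle agitation; non-specific binding with 10 μM ATP. Ice-cold 0.9% NaCl washes, scintillation counting (CCPM). Specific binding fitted one-site; values above 300 nM termed not defined.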

P2X1 receptor K215A = molecular target: T4, P2X1 receptor K215A (Homo sapiens, UniProt P51575, K215A); experiment: as above
T4 sequence (P51575 1-399 K215A): T1 sequence (P51575 1-399 E122A) with A122E, K215A
Summary of the method: as §1

P2X1 receptor D97A = molecular target: T5, P2X1 receptor D97A (Homo sapiens, UniProt P51575, D97A); experiment: as above
T5 sequence (P51575 1-399 D97A): T1 sequence (P51575 1-399 E122A) with D97A, A122E
Summary of the method: as §1

P2X1 receptor S286A = molecular target: T6, P2X1 receptor S286A (Homo sapiens, UniProt P51575, S286A); experiment: as above
T6 sequence (P51575 1-399 S286A): T1 sequence (P51575 1-399 E122A) with A122E, S286A
Summary of the method: as §1

fold decrease in potency compared to WT-P2X1 (P2X1 receptor E122A): 18.5 fold | EC50 (WT-P2X1 receptor): 99 nM | binding affinity compared to WT-P2X1 (P2X1 receptor R139P): reduced | binding affinity compared to WT-P2X1 (P2X1 receptor K215A): similar | binding affinity compared to WT-P2X1 (P2X1 receptor D97A): similar | binding affinity compared to WT-P2X1 (P2X1 receptor S286A): comparable to that of WT-P2X1
SMILES: Nc1ncnc2c1ncn2[C@@H]1O[C@H](COP(=O)(O)CP(=O)(O)OP(=O)(O)O)[C@@H](O)[C@H]1O [α,β-methylene ATP]
